Experimental data: ChEMBL document CHEMBL5724801, “EUbOPEN Chemogenomics Library - Multiplex” (2024)
“And” between values parts separate entries of the source, which are not always exact repeats. Equal entries are not always repeated.

Test system: HEK-293T
Test: Multiplex assay against HEK293T
Assay type: toxicity, cell-based
Details: human
How it was run: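 Live cells were stained at seeding with Hoechst33342, BioTracker Green Microtubule Cytoskeleton Dye, MitoTracker Red and Annexin V Alexa Fluor 680. Following compound addition, they were imaged on a CQ1 microscope at 37°C and 5% CO2 and gated by CellPathfinder machine learning into Hoechst high-intensity objects or normal cells, with normal cells split into healthy, pyknosed or fragmented nuclei and pyknosed cells into mitotic or apoptotic. Tubulin, mitochondrial-mass and membrane-permeability phenotypes are per cents of healthy-nucleus cells.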

[1] = 12 h, 1 µM, compound concentration 1 uM
[2] = 12 h, 10 µM, compound concentration 10 uM
[3] = 24 h, 1 µM, compound concentration 1 uM
[4] = 24 h, 10 µM, compound concentration 10 uM
[5] = 48 h, 1 µM, compound concentration 1 uM
[6] = 48 h, 10 µM, compound concentration 10 uM

SMILES: CC(C)C[C@H](CO)Nc1nc(S[C@@H](C)c2ccccc2)nc2nc(N)sc12 [AZD-8797]
- Population Apoptotic (%) [1]: 39% and 46%
- Population Fragmented Nuclei (%) [1]: 2% and 8%
- Population Healthy Nuclei (%) [1]: 81% and 72%
- Population Hoechst High Intensity Objects (%) [1]: 4% and 7%
- Population Membrane Permeable-Phenotype (%) [1]: 0%
- Population Mitochondria Different-Phenotype (%) [1]: 44% and 57%
- Population Mitotic Cells (%) [1]: 60% and 53%
- Population Normal (%) [1]: 95% and 92%
- Population Pyknosed Nuclei (%) [1]: 15% and 18%
- Population Tubulin-Different-Phenotype (%) [1]: 27% and 22%
- Total Cell Count [1]: 326 and 356
- Population Apoptotic (%) [2]: 65% and 67%
- Population Fragmented Nuclei (%) [2]: 9% and 6%
- Population Healthy Nuclei (%) [2]: 71% and 75%
- Population Hoechst High Intensity Objects (%) [2]: 10%
- Population Membrane Permeable-Phenotype (%) [2]: 0%
- Population Mitochondria Different-Phenotype (%) [2]: 70% and 75%
- Population Mitotic Cells (%) [2]: 34% and 32%
- Population Normal (%) [2]: 89%
- Population Pyknosed Nuclei (%) [2]: 18%
- Population Tubulin-Different-Phenotype (%) [2]: 56% and 39%
- Total Cell Count [2]: 279 and 345
- Population Apoptotic (%) [3]: 37% and 45%
- Population Fragmented Nuclei (%) [3]: 7%
- Population Healthy Nuclei (%) [3]: 76% and 81%
- Population Hoechst High Intensity Objects (%) [3]: 3% and 5%
- Population Membrane Permeable-Phenotype (%) [3]: 0%
- Population Mitochondria Different-Phenotype (%) [3]: 25% and 42%
- Population Mitotic Cells (%) [3]: 62% and 54%
- Population Normal (%) [3]: 97% and 94%
- Population Pyknosed Nuclei (%) [3]: 15% and 11%
- Population Tubulin-Different-Phenotype (%) [3]: 16% and 14%
- Total Cell Count [3]: 400 and 421
- Population Apoptotic (%) [4]: 54% and 51%
- Population Fragmented Nuclei (%) [4]: 8% and 9%
- Population Healthy Nuclei (%) [4]: 73% and 77%
- Population Hoechst High Intensity Objects (%) [4]: 9% and 8%
- Population Membrane Permeable-Phenotype (%) [4]: 0%
- Population Mitochondria Different-Phenotype (%) [4]: 64% and 71%
- Population Mitotic Cells (%) [4]: 45% and 48%
- Population Normal (%) [4]: 90% and 91%
- Population Pyknosed Nuclei (%) [4]: 17% and 12%
- Population Tubulin-Different-Phenotype (%) [4]: 39% and 36%
- Total Cell Count [4]: 346 and 393
- Population Apoptotic (%) [5]: 43% and 24%
- Population Fragmented Nuclei (%) [5]: 15% and 12%
- Population Healthy Nuclei (%) [5]: 78% and 79%
- Population Hoechst High Intensity Objects (%) [5]: 1% and 3%
- Population Membrane Permeable-Phenotype (%) [5]: 0% and 1%
- Population Mitochondria Different-Phenotype (%) [5]: 16% and 24%
- Population Mitotic Cells (%) [5]: 56% and 75%
- Population Normal (%) [5]: 98% and 96%
- Population Pyknosed Nuclei (%) [5]: 6% and 8%
- Population Tubulin-Different-Phenotype (%) [5]: 10% and 13%
- Total Cell Count [5]: 663 and 681
- Population Apoptotic (%) [6]: 60% and 52%
- Population Fragmented Nuclei (%) [6]: 16% and 15%
- Population Healthy Nuclei (%) [6]: 72% and 75%
- Population Hoechst High Intensity Objects (%) [6]: 7% and 6%
- Population Membrane Permeable-Phenotype (%) [6]: 0%
- Population Mitochondria Different-Phenotype (%) [6]: 57% and 52%
- Population Mitotic Cells (%) [6]: 39% and 47%
- Population Normal (%) [6]: 92% and 93%
- Population Pyknosed Nuclei (%) [6]: 11% and 8%
- Population Tubulin-Different-Phenotype (%) [6]: 28% and 21%
- Total Cell Count [6]: 416 and 530

SMILES: Cc1c(-c2cc(-c3ccccc3Cl)no2)cnn1C1CCNCC1.Cl
- Population Apoptotic (%) [1]: 10.39% and 11.29%
- Population Fragmented Nuclei (%) [1]: 3.59% and 2.19%
- Population Hoechst High Intensity Objects (%) [1]: 0.28% and 0%
- Population Membrane Permeable-Phenotype (%) [1]: 0%
- Population Mitochondria Different-Phenotype (%) [1]: 33.33% and 20%
- Population Mitotic Cells (%) [1]: 89.61% and 88.71%
- Population Normal (%) [1]: 99.72% and 100%
- Population Pyknosed Nuclei (%) [1]: 42.54% and 90.51%
- Population Tubulin-Different-Phenotype (%) [1]: 9.74% and 20%
- Total Cell Count [1]: 363 and 137
- Population Apoptotic (%) [2]: 15.64% and 14.06%
- Population Fragmented Nuclei (%) [2]: 1.78% and 2.96%
- Population Hoechst High Intensity Objects (%) [2]: 0.44% and 0%
- Population Membrane Permeable-Phenotype (%) [2]: 2.38% and 0%
- Population Mitochondria Different-Phenotype (%) [2]: 42.86% and 33.33%
- Population Mitotic Cells (%) [2]: 84.36% and 85.94%
- Population Normal (%) [2]: 99.56% and 100%
- Population Pyknosed Nuclei (%) [2]: 79.56% and 94.81%
- Population Tubulin-Different-Phenotype (%) [2]: 78.57% and 100%
- Total Cell Count [2]: 226 and 135
- Population Apoptotic (%) [3]: 16.36% and 12.04%
- Population Fragmented Nuclei (%) [3]: 2.54% and 2.07%
- Population Healthy Nuclei (%) [3]: 62.58% and 23.45%
- Population Hoechst High Intensity Objects (%) [3]: 0.21% and 0.68%
- Population Membrane Permeable-Phenotype (%) [3]: 1.35% and 0%
- Population Mitochondria Different-Phenotype (%) [3]: 20.61% and 26.47%
- Population Mitotic Cells (%) [3]: 83.64% and 87.96%
- Population Normal (%) [3]: 99.79% and 99.32%
- Population Pyknosed Nuclei (%) [3]: 34.88% and 74.48%
- Population Tubulin-Different-Phenotype (%) [3]: 23.31% and 17.65%
- Population Apoptotic (%) [4]: 46.71% and 55.88%
- Population Fragmented Nuclei (%) [4]: 1.42% and 2.05%
- Population Hoechst High Intensity Objects (%) [4]: 1.85% and 0.68%
- Population Membrane Permeable-Phenotype (%) [4]: 0% and 14.29%
- Population Mitochondria Different-Phenotype (%) [4]: 78.57% and 57.14%
- Population Mitotic Cells (%) [4]: 53.29% and 44.12%
- Population Normal (%) [4]: 98.15% and 99.32%
- Population Pyknosed Nuclei (%) [4]: 78.77% and 93.15%
- Population Tubulin-Different-Phenotype (%) [4]: 92.86% and 85.71%
- Total Cell Count [4]: 216 and 147
- Population Apoptotic (%) [5]: 12.5% and 24.62%
- Population Fragmented Nuclei (%) [5]: 3.19% and 2.61%
- Population Healthy Nuclei (%) [5]: 82.92% and 54.9%
- Population Hoechst High Intensity Objects (%) [5]: 0% and 1.29%
- Population Membrane Permeable-Phenotype (%) [5]: 4.07% and 0%
- Population Mitochondria Different-Phenotype (%) [5]: 28.52% and 35.71%
- Population Mitotic Cells (%) [5]: 87.5% and 75.38%
- Population Normal (%) [5]: 100% and 98.71%
- Population Apoptotic (%) [6]: 59.7% and 87.84%
- Population Fragmented Nuclei (%) [6]: 1.25% and 4.94%
- Population Hoechst High Intensity Objects (%) [6]: 2.44% and 0%
- Population Membrane Permeable-Phenotype (%) [6]: 0.97% and 0%
- Population Mitochondria Different-Phenotype (%) [6]: 87.38% and 100%
- Population Normal (%) [6]: 97.56% and 100%
- Population Pyknosed Nuclei (%) [6]: 55.83% and 91.36%
- Population Tubulin-Different-Phenotype (%) [6]: 73.79% and 100%
- Total Cell Count [6]: 246 and 162
